Tests used:
[1] = target: T1, Mineralocorticoid receptor (Rattus norvegicus, UniProt P22199); test: Antagonist activity at rat mineralocorticoid receptor-ligand binding domain expressed in AH109 yeast cells co expressing pGADT7-hSRC-1 by two hybrid assay; assay type: cell-based
T1 sequence (P22199 whole entry): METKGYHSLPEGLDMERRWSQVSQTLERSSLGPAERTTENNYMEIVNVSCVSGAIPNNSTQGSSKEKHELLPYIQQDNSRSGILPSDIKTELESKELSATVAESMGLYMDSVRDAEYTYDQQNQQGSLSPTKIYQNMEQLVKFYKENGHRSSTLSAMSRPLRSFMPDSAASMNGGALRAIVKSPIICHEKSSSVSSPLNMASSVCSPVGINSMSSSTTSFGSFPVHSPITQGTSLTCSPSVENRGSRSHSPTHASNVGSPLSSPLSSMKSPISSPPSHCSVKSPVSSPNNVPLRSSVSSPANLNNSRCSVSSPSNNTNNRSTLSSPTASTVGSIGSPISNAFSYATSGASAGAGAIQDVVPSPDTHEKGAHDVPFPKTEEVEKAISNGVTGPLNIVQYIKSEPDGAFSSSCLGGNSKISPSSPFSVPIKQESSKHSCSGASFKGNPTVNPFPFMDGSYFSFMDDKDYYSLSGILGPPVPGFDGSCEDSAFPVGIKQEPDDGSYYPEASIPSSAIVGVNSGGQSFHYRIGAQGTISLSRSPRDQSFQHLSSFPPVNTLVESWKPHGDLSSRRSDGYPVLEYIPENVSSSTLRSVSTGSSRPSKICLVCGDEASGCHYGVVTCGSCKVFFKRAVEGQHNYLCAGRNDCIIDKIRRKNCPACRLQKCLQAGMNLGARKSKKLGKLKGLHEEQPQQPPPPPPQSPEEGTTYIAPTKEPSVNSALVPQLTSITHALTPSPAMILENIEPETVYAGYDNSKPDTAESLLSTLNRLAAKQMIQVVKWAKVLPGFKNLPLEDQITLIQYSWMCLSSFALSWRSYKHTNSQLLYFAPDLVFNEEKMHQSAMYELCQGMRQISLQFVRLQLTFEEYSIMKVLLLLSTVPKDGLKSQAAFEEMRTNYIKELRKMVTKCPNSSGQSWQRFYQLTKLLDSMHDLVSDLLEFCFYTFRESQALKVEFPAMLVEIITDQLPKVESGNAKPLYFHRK
Outline: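 Yeast two-hybrid read-out of corticosterone-stimulated interaction between the MR ligand-binding domain and the SRC1 coactivator. Antagonism of this interaction is expressed as IC50.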

Estrogen receptor = target: T2, Estrogen receptor (Homo sapiens, UniProt P03372); test: Inhibition of ERalpha ligand binding domain expressed in HEK293T cells; assay type: cell-based, HEK-293T
T2 sequence (P03372 whole entry): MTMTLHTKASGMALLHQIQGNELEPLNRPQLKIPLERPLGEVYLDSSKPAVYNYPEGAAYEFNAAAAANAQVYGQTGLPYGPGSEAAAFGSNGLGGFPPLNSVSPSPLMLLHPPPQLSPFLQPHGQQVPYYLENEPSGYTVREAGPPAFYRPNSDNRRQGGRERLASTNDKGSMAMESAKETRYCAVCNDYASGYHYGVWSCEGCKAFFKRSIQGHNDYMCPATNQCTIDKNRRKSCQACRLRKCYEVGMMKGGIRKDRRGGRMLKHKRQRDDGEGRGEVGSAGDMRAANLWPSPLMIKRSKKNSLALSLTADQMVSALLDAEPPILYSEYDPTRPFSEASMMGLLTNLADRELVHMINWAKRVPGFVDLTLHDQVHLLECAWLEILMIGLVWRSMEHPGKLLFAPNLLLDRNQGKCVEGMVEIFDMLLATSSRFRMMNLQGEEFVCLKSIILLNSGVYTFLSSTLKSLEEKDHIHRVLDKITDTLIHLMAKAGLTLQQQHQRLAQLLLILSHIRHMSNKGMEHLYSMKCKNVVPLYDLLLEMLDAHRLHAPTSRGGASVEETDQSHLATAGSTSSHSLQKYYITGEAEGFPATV
Outline: (§1)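 Mammalian one-hybrid assay in HEK293T cells transiently co-transfected with a UAS-TK-Luc reporter, pRL-SV40 and a pGAL4 fusion of the receptor LBD (ERα, GR or PR). The read-out is luciferase, measuring antagonism at each receptor.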

Progesterone receptor = target: T3, Progesterone receptor (Homo sapiens, UniProt P06401); test: Inhibition of progesterone receptor ligand binding domain expressed in HEK293T cells; assay type: cell-based, HEK-293T; outline: as §1
T3 sequence (P06401 whole entry): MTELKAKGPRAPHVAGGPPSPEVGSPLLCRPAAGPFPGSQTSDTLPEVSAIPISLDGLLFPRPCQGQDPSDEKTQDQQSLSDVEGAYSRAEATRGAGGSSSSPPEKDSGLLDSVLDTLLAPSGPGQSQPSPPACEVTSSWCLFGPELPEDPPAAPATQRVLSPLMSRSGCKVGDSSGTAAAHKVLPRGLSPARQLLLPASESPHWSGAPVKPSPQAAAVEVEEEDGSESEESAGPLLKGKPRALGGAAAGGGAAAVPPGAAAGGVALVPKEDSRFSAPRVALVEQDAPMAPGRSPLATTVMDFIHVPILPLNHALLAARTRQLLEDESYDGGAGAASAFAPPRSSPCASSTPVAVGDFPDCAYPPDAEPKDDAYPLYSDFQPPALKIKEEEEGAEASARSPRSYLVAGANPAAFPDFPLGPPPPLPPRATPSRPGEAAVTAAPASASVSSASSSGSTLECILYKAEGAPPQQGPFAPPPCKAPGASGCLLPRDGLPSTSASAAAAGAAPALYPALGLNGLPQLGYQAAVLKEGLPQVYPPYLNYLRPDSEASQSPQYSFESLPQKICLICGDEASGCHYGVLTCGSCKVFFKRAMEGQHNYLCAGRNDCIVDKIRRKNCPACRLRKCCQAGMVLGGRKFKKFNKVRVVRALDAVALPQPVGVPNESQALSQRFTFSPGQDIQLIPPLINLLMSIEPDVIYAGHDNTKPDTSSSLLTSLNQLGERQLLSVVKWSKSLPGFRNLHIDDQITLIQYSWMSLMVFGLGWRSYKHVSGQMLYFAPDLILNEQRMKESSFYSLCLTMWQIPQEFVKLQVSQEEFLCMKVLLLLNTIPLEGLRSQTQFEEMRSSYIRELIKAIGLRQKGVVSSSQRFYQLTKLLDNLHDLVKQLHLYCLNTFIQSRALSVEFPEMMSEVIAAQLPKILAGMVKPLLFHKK

Glucocorticoid receptor = target: T4, Glucocorticoid receptor (Homo sapiens, UniProt P04150); test: Inhibition of glucocorticoid receptor ligand binding domain expressed in HEK293T cells; assay type: cell-based; details: hek-293t; outline: as §1
T4 sequence (P04150 whole entry): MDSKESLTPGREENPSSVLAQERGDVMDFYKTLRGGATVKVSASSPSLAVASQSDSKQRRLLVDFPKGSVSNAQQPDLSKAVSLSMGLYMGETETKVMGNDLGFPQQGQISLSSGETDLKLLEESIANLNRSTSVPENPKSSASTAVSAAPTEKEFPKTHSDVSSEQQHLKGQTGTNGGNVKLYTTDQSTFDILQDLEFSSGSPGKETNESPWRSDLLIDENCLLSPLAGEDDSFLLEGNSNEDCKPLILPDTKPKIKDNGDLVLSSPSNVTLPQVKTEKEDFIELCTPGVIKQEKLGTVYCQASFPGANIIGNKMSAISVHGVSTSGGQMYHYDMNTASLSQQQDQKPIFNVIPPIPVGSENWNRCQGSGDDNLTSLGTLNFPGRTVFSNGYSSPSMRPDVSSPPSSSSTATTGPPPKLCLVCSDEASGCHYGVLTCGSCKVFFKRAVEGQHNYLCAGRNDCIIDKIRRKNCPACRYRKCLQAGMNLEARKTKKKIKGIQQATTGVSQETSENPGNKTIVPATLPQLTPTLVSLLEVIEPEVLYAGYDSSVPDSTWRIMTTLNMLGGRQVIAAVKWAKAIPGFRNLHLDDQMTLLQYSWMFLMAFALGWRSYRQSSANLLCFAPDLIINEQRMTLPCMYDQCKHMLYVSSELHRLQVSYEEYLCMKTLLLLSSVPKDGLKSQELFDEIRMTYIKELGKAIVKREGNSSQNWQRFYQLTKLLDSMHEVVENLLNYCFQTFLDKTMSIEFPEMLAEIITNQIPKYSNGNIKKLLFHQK

Row | Compound | IC50 [1] | other results
1 | C=CCOc1cc(O)c2c(c1)CCCCCCC[C@@H](C)OC2=O | Not Active | 
2 | CCOc1cc(O)c2c(c1)CCCCCCC[C@@H](C)OC2=O | Not Active | 
3 | COc1cc(O)cc2c1C(=O)O[C@H](C)CCCCCCC2 | Not Active | 
4 | COc1cc2c(c(OC)c1)C(=O)O[C@H](C)CCC/C=C/CC2 | Not Active | 
5 | COc1cc2c(c(OC)c1)C(=O)O[C@H](C)CCC/C=C\CC2 |  | IC50 ([1]; read-out: IC50): 16.6 µM
6 | C[C@@H]1CCCCCCCc2cc(OC(=O)c3ccc(Br)cc3)cc(OC(=O)c3ccc(Br)cc3)c2C(=O)O1 | Not Active | 
7 | C[C@@H]1CCCCCCCc2cc(OC(=O)c3ccc(Cl)cc3)cc(OC(=O)c3ccc(Cl)cc3)c2C(=O)O1 | Not Active | 
8 | O=C1OCCCCCCCCc2cc(O)cc(O)c21 | Not Active | 
9 | CCC(=O)Oc1cc2c(c(OC(=O)CC)c1)C(=O)O[C@H](C)CCCCCCC2 |  | IC50 ([1]; read-out: IC50): 31.7 µM
10 | C[C@@H]1CCCCCCCc2cc(OCc3ccccc3)cc(O)c2C(=O)O1 | Not Active | 
11 | CCCOc1cc2c(c(OCCC)c1)C(=O)O[C@H](C)CCCCCCC2 | Not Active | 
12 | CC(=O)Oc1cc2c(c(OC(C)=O)c1)C(=O)O[C@H](C)CCCCCCC2 |  | IC50 ([1]; read-out: IC50): 2.78 µM; IC50 (Estrogen receptor; read-out: IC50): 8.36 µM; IC50 (Progesterone receptor; hek-293t): Not Active; IC50 (Glucocorticoid receptor): Not Active
13 | O=C1OCCCCCCCCCc2cc(O)cc(O)c21 | Not Active | 
14 | CC(=O)Oc1cc2c(c(OC(C)=O)c1)C(=O)OCCCCCCCCC2 |  | IC50 ([1]; read-out: IC50): 0.82 µM; IC50 (Estrogen receptor; hek-293t): Not Active; IC50 (Progesterone receptor; read-out: IC50): 3.06 µM; IC50 (Glucocorticoid receptor): Not Active
15 | CC(=O)Oc1cc2c(c(OC(C)=O)c1)C(=O)OCCCCCCCC2 |  | IC50 ([1]; read-out: IC50): 1.11 µM; IC50 (Estrogen receptor; hek-293t): Not Active; IC50 (Progesterone receptor; hek-293t): Not Active; IC50 (Glucocorticoid receptor): Not Active
16 | CCCC(=O)Oc1cc2c(c(OC(=O)CCC)c1)C(=O)O[C@H](C)CCCCCCC2 | Not Active | 
17 | COc1cc(O)c2c(c1)CCCCCCC[C@@H](C)OC2=O | Not Active | 

Row | Compound | IC50 [1] | other results
18 | CC(=O)Oc1cc2c(c(OC(C)=O)c1)C(=O)OCCCCCCC2 |  | IC50 ([1]; read-out: IC50): 0.58 µM; IC50 (Estrogen receptor; hek-293t): Not Active; IC50 (Progesterone receptor; hek-293t): Not Active; IC50 (Glucocorticoid receptor): Not Active
19 | COc1cc2c(c(OC)c1)C(=O)O[C@H](C)CCCCCCC2 | Not Active | 
20 | O=C1OCCCCCCCc2cc(O)cc(O)c21 | Not Active | 
21 | CC(C)C(=O)Oc1cc2c(c(OC(=O)C(C)C)c1)C(=O)O[C@H](C)CCCCCCC2 | Not Active | 
22 | CCCOc1cc(O)c2c(c1)CCCCCCC[C@@H](C)OC2=O | Not Active | 
23 | C[C@@H]1CCCCCCCc2cc(O)cc(O)c2C(=O)O1 |  | IC50 ([1]; read-out: IC50): 8.93 µM
24 | C[C@@H]1CCCCCCCc2cc(OC(=O)c3ccccc3)cc(OC(=O)c3ccccc3)c2C(=O)O1 | Not Active | 
25 | CC(=O)Oc1cc2c(c(OC(C)=O)c1)C(=O)OCCCCCCCCCC2 |  | IC50 ([1]; read-out: IC50): 2.9 µM; IC50 (Estrogen receptor; read-out: IC50): > 10 µM; IC50 (Progesterone receptor; read-out: IC50): 3.22 µM; IC50 (Glucocorticoid receptor): Not Active
26 | C[C@@H]1CCCCCCCc2cc(OCc3ccc([N+](=O)[O-])cc3)cc(OCc3ccc([N+](=O)[O-])cc3)c2C(=O)O1 | Not Active | 
27 | CCCCOc1cc2c(c(OCCCC)c1)C(=O)O[C@H](C)CCCCCCC2 | Not Active | 
28 | C=CCCC[C@@H](C)OC(=O)c1c(CCC=C)cc(OC)cc1OC | Not Active | 
29 | CCOc1cc2c(c(OCC)c1)C(=O)O[C@H](C)CCCCCCC2 | Not Active | 
30 | C=CCOc1cc2c(c(OCC=C)c1)C(=O)O[C@H](C)CCCCCCC2 | Not Active | 
31 | C[C@@H]1CCCCCCCc2cc(OCc3ccccc3)cc(OCc3ccccc3)c2C(=O)O1 | Not Active | 
32 | O=C1OCCCCCCCCCCc2cc(O)cc(O)c21 | Not Active | 
33 | Cc1ccc(S(=O)(=O)Oc2cc3c(c(OS(=O)(=O)c4ccc(C)cc4)c2)C(=O)O[C@H](C)CCCCCCC3)cc1 |  | IC50 ([1]; read-out: IC50): 6.51 µM
